Assay results from ChEMBL document CHEMBL4680118, “Cerpegin-derived furo[3,4-c]pyridine-3,4(1H,5H)-diones enhance cellular response to interferons by de novo pyrimidine biosynthesis inhibition” (Eur J Med Chem, 2020).
The source made the active and inactive calls. The calls are words filed in the database; no cut-off is given here.

Legend:
[1] = biological target: T1, Dihydroorotate dehydrogenase (quinone), mitochondrial (Homo sapiens, UniProt Q02127); assay: Inhibition of DHODH in human HEK293 cells assessed as increase in 250 IU/ml IFN-alpha stimulated DDX58 mRNA expression at 80 uM measured after 16 hrs by RT-qPCR analysis relative to control; assay type: cell-based
T1 sequence (Q02127 whole entry): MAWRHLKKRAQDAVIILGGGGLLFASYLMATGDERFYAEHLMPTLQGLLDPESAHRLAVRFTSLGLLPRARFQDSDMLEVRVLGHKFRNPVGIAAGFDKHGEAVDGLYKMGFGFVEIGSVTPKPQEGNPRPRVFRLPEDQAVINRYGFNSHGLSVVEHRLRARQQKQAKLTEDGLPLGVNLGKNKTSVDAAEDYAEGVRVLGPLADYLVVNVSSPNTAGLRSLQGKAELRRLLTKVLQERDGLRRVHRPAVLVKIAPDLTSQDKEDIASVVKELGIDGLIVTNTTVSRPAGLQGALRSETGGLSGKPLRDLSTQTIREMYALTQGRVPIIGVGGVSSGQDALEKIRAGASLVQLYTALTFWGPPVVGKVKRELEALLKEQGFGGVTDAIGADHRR
In short: (§1)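 ISRE-Luc HEK cells co-treated with increasing IFN-α concentrations and DMSO or compound (80 µM) for 16 h. Total RNA extracted from 2×10^5 cells with DNase step; qPCR 35 cycles. CT values normalized to RPL13A and unstimulated controls (2^-ΔΔCT), expressed as fold change versus DMSO alone. Three independent experiments; two-way ANOVA with Bonferroni.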

[2] = biological target: T1, Dihydroorotate dehydrogenase (quinone), mitochondrial; assay: Inhibition of DHODH in human HEK293 cells transfected with ISRE-luciferase reporter gene assessed as increase in 250 IU/ml IFN-alpha stimulated IFITM3 mRNA expression at 80 uM measured after 16 hrs by RT-qPCR analysis relative to control; assay type: cell-based; in short: as §1
[3] = biological target: T1, Dihydroorotate dehydrogenase (quinone), mitochondrial; assay: Inhibition of DHODH in human HEK293 cells transfected with ISRE-luciferase reporter gene assessed as increase in 250 IU/ml IFN-alpha stimulated PKR mRNA expression at 80 uM measured after 16 hrs by RT-qPCR analysis relative to control; assay type: cell-based; in short: as §1
[4] = biological target: T1, Dihydroorotate dehydrogenase (quinone), mitochondrial; assay: Inhibition of DHODH in human HEK-293 cells transfected with ISRE-luciferase reporter gene assessed as increase in 150 IU/ml IFN-alpha mediated cellular response at 80 uM in presence of mirin measured after 24 hrs by luciferase reporter gene assay; assay type: cell-based; details: HEK293
In short: (§2)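 ISRE-Luc HEK-293 cells given IFN-α (150 IU/ml) alone or with test compound (80 µM), with or without the MRE11 inhibitor mirin, ATR inhibitor AZD6738, CHK1 inhibitor PF477736 or P300/CBP inhibitor C636. Firefly luciferase read 24 h later, normalized to IFN-α alone. Means ± SD of at least three independent experiments.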

[5] = biological target: T1, Dihydroorotate dehydrogenase (quinone), mitochondrial; assay: Inhibition of DHODH in human HEK293 cells transfected with ISRE-luciferase reporter gene assessed as increase in 60 IU/ml IFN-alpha stimulated IFIT3 mRNA expression at 80 uM measured after 16 hrs by RT-qPCR analysis relative to control; assay type: cell-based; in short: as §1
[6] = biological target: T1, Dihydroorotate dehydrogenase (quinone), mitochondrial; assay: Inhibition of DHODH in human HEK293 cells transfected with ISRE-luciferase reporter gene assessed as increase in 30 IU/ml IFN-alpha stimulated DDX58 mRNA expression at 80 uM measured after 16 hrs by RT-qPCR analysis relative to control; assay type: cell-based; in short: as §1
[7] = biological target: T1, Dihydroorotate dehydrogenase (quinone), mitochondrial; assay: Inhibition of DHODH in human HEK293 cells transfected with ISRE-luciferase reporter gene assessed as increase in INFgamma-stimulated cellular response at 80 uM measured after 24 hrs by luciferase reporter gene assay; assay type: cell-based
In short: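 ISRE-Luc HEK-293 cells were treated with DMSO or compound at 80 μM, with or without recombinant IFN-γ at 150 IU/ml. Firefly luciferase was read 24 h later with Bright-Glo or Britelite, 0.1 s luminescence. Signal was normalized to DMSO + IFN-γ. Values are means ± SD of three independent experiments; two-tailed t-test.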

[8] = biological target: T1, Dihydroorotate dehydrogenase (quinone), mitochondrial; assay: Inhibition of DHODH in human HEK293 cells transfected with ISRE-luciferase reporter gene assessed as increase in 60 IU/ml IFN-alpha stimulated ISG15 mRNA expression at 80 uM measured after 16 hrs by RT-qPCR analysis relative to control; assay type: cell-based
In short: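 HEK-293 ISRE-Luc cells (DMEM, 10% FCS, 37°C, 5% CO2) were given increasing IFN-α doses together with DMSO or compound at 80 μM, then harvested at 16 h. RNA was extracted from 2×10^5 cells with DNase treatment. Transcripts were run by qPCR for 35 cycles and normalized to RPL13A and to unstimulated controls by 2^-ΔΔCT. Values are fold change versus DMSO; three independent experiments; two-way ANOVA with Bonferroni.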

[9] = biological target: T1, Dihydroorotate dehydrogenase (quinone), mitochondrial; assay: Inhibition of DHODH in human HEK293 cells transfected with ISRE-luciferase reporter gene assessed as increase in 125 IU/ml IFN-alpha stimulated MX2 mRNA expression at 80 uM measured after 16 hrs by RT-qPCR analysis relative to control; assay type: cell-based; in short: as §1
[10] = biological target: T1, Dihydroorotate dehydrogenase (quinone), mitochondrial; assay: Inhibition of DHODH in human HEK293 cells transfected with ISRE-luciferase reporter gene assessed as increase in 30 IU/ml IFN-alpha stimulated ISG15 mRNA expression at 80 uM measured after 16 hrs by RT-qPCR analysis relative to control; assay type: cell-based; in short: as §1
[11] = biological target: T1, Dihydroorotate dehydrogenase (quinone), mitochondrial; assay: Inhibition of DHODH in human HEK293 cells transfected with ISRE-luciferase reporter gene assessed as increase in 250 IU/ml IFN-alpha stimulated IFIT5 mRNA expression at 80 uM measured after 16 hrs by RT-qPCR analysis relative to control; assay type: cell-based; in short: as §1
[12] = biological target: T1, Dihydroorotate dehydrogenase (quinone), mitochondrial; assay: Inhibition of DHODH in human HEK293 cells transfected with ISRE-luciferase reporter gene assessed as increase in 30 IU/ml IFN-alpha stimulated IFIT2 mRNA expression at 80 uM measured after 16 hrs by RT-qPCR analysis relative to control; assay type: cell-based; in short: as §1
[13] = biological target: T1, Dihydroorotate dehydrogenase (quinone), mitochondrial; assay: Inhibition of DHODH in human HEK293 cells transfected with ISRE-luciferase reporter gene assessed as increase in 125 IU/ml IFN-alpha stimulated DDX58 mRNA expression at 80 uM measured after 16 hrs by RT-qPCR analysis relative to control; assay type: cell-based; in short: as §1
[14] = biological target: T1, Dihydroorotate dehydrogenase (quinone), mitochondrial; assay: Inhibition of DHODH in human HEK-293 cells transfected with ISRE-luciferase reporter gene assessed as increase in IFN-alpha mediated cellular response after 24 hrs by luciferase reporter gene assay; details: read-out: EC50
[15] = biological target: T1, Dihydroorotate dehydrogenase (quinone), mitochondrial; assay: Inhibition of DHODH in human HEK293 cells transfected with ISRE-luciferase reporter gene assessed as increase in 250 IU/ml IFN-alpha stimulated IFIT3 mRNA expression at 80 uM measured after 16 hrs by RT-qPCR analysis relative to control; assay type: cell-based; in short: as §1
[16] = biological target: T1, Dihydroorotate dehydrogenase (quinone), mitochondrial; assay: Inhibition of DHODH in human HEK293 cells assessed as effect on intracellular purine level measured after 24 hrs by HPLC coupled spectrophotometry; assay type: cell-based
In short: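 HEK-293 cells plated at 1×10^6 per well, treated 24 h later with compound (80 µM final) or DMSO for 24 h. Pellets deproteinized with 6% perchloric acid, neutralized with Na2CO3, analysed by C18 HPLC at 45°C with ion-pair phosphate/MeOH gradient, detected at 254 nm against reference nucleoside calibration curves. Normalized to viable cell number and DMSO controls.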

[17] = biological target: T1, Dihydroorotate dehydrogenase (quinone), mitochondrial; assay: Inhibition of DHODH in human HEK293 cells transfected with ISRE-luciferase reporter gene assessed as increase in 125 IU/ml IFN-alpha stimulated IFIT5 mRNA expression at 80 uM measured after 16 hrs by RT-qPCR analysis relative to control; assay type: cell-based; in short: as §1
[18] = biological target: T1, Dihydroorotate dehydrogenase (quinone), mitochondrial; assay: Inhibition of DHODH in human HEK-293 cells transfected with ISRE-luciferase reporter gene assessed as increase in 150 IU/ml IFN-alpha mediated cellular response at 80 uM in presence of P300/CBP measured after 24 hrs by luciferase reporter gene assay; assay type: cell-based; details: HEK293; in short: as §2

## O=C1OC2(CCCCC2)c2ccn(C3CC3)c(=O)c21
[1]
  fold change (FC): 38
[2]
  fold change (FC): 15
[3]
  fold change (FC): 4
[4]
  Activity: inactive
[5]
  fold change (FC): 69
[6]
  fold change (FC): 16
[7]
  Activity: Active
[8]
  fold change (FC): 163
[9]
  fold change (FC): 20
[10]
  fold change (FC): 21
[11]
  fold change (FC): 5
[12]
  fold change (FC): 26
[13]
  fold change (FC): 31
[14]
  EC50: 44 µM
[15]
  fold change (FC): 129
[16]
  Activity: inactive
[17]
  fold change (FC): 4
[18]
  Activity: inactive
